Data from publication PMC2819025 (Biochemistry, 2010).
Values belong to the molecule of their own block, whether it stands above or below them. No end group written: not given here. rhodamine = not defined here

Experiments:
par3-PDZ3 [1] = molecular target: par3-PDZ3 (Mus musculus, UniProt Q99NH2); assay: Fluorescence polarization titration of rhodamine-labeled peptides with par3-PDZ3; type: binding, M. musculus; details: rhodamine labeled peptide
Summary of the method: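 Mouse par3-PDZ3 (residues 581–689) was expressed in E. coli SG13009 with a cleavable N-terminal His8 tag, purified by Ni2+ affinity, TEV-cleaved and cation-exchange purified. Increasing par3-PDZ3 was titrated into 100nM N-terminally rhodamine-labelled synthetic peptide in 50mM HEPES, 100mM NaCl, 1mM DTT, 1mM EDTA, pH 7.4, 298K (ex 562nm/em 582nm). Kd came from fitting a single-site hyperbolic binding equation.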

par3-PDZ3 [2] = details: read-out: Kd for par3-PDZ3; reported value; ref [16]; cited from earlier work
[3] = molecular target: par3-PDZ3 (residues 581 to 689 of M. musculus par3) (M. musculus, UniProt Q99NH2 581-689); assay: fluorescence polarisation
Sequence of par3-PDZ3 (residues 581 to 689 of M. musculus par3) (Q99NH2 581-689): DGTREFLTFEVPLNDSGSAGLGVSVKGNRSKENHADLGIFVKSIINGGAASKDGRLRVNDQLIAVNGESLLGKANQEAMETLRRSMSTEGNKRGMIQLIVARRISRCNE

Sequence of par3-PDZ3 (Mus musculus, UniProt Q99NH2) (Q99NH2 581-689): as above

Molecule: DEDQHSQITKVcoo-
Kd (par3-PDZ3 [2]): 19 µM

Molecule: rhodamine-LAGSDPQEELII (peptide, UniProt P55284 773-784, looked up, reading uncertain) [rhodamine-labeled VE-Cad (773-784) Y774A]
binding result [3]: binds

Now from value to molecule:

interaction with par3-PDZ3 (detected or not) (par3-PDZ3 [1]): failed to detect any interaction
Molecule: QHSQITKVcoo-

Kd [3]: 6 µM
Molecule: rhodamine-LYGSDPQEELII (reading uncertain) [rhodamine-labeled VE-Cad (773-784)]
